Measurements published in ChEMBL document CHEMBL1139946, “1-Aryl-4,6-dihydropyrazolo[4,3-d][1]benzazepin-5(1H)-ones: a new class of antiproliferative agents with selectivity for human leukemia and breast cancer cell lines” (Eur J Med Chem, 2007).

How the values were obtained:
MCF7 = experiment: Antiproliferative activity against human MCF7 cells at 100 uM after 48 hrs relative to control; type: functional; conditions: MCF7, 48 h
How it was run: (§1)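 NCI three-cell-line prescreen (MCF7 breast, NCI-H460 non-small cell lung, SF-268 CNS). Cells inoculated and preincubated in microtiter plates, then exposed to test agent at 10^-4 M for 48 h. Alamar blue end-point read-out. Growth of treated cells expressed as percent of untreated control cells.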

SF-268 = experiment: Antiproliferative activity against human SF268 cells at 100 uM after 48 hrs relative to control; type: functional; conditions: SF-268, 48 h; how it was run: as §1
[1] = biological target: Receptor tyrosine-protein kinase erbB-2 (Homo sapiens) (UniProt P04626); experiment: Inhibition of ERBB2 at 10 uM
Sequence of Receptor tyrosine-protein kinase erbB-2 (Homo sapiens) (P04626 whole entry): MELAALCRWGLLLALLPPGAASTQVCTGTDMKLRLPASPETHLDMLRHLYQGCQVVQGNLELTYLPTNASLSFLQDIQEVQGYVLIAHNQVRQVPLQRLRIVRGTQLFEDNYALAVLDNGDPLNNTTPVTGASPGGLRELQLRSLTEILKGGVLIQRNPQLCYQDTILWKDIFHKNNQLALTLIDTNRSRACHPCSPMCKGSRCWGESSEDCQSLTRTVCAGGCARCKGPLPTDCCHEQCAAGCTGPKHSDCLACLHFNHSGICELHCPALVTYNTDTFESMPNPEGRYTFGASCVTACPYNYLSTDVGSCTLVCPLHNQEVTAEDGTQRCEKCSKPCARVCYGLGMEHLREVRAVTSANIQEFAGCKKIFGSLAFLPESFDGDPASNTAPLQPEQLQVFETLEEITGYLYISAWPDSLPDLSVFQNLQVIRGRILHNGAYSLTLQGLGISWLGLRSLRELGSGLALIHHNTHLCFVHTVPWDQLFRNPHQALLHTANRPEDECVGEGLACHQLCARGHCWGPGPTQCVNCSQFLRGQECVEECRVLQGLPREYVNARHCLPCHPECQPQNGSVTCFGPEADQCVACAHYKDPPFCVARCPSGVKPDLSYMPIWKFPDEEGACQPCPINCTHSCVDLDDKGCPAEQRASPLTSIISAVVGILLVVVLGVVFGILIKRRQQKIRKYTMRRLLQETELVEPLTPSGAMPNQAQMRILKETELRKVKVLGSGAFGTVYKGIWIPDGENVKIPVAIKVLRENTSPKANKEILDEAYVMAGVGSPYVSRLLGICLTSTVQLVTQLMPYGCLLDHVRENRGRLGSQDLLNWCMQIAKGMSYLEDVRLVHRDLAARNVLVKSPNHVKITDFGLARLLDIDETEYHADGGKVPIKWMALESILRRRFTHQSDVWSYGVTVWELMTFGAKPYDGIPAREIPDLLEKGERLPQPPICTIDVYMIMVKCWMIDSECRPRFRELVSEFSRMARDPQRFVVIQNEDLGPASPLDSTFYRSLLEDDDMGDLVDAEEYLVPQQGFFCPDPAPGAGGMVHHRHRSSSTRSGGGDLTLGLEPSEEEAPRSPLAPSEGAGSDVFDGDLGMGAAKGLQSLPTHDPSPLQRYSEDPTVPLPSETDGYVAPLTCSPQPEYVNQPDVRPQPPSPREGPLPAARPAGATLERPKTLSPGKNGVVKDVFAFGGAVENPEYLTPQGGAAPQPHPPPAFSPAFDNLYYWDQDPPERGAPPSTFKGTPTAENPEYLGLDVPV

[2] = biological target: Focal adhesion kinase 1 (Homo sapiens) (UniProt Q05397); experiment: Inhibition of FAK at 10 uM
[3] = biological target: Insulin-like growth factor 1 receptor (Homo sapiens) (UniProt P08069); experiment: Inhibition of IGF1R at 10 uM
Sequence of Insulin-like growth factor 1 receptor (Homo sapiens) (P08069 31-736 limits assumed): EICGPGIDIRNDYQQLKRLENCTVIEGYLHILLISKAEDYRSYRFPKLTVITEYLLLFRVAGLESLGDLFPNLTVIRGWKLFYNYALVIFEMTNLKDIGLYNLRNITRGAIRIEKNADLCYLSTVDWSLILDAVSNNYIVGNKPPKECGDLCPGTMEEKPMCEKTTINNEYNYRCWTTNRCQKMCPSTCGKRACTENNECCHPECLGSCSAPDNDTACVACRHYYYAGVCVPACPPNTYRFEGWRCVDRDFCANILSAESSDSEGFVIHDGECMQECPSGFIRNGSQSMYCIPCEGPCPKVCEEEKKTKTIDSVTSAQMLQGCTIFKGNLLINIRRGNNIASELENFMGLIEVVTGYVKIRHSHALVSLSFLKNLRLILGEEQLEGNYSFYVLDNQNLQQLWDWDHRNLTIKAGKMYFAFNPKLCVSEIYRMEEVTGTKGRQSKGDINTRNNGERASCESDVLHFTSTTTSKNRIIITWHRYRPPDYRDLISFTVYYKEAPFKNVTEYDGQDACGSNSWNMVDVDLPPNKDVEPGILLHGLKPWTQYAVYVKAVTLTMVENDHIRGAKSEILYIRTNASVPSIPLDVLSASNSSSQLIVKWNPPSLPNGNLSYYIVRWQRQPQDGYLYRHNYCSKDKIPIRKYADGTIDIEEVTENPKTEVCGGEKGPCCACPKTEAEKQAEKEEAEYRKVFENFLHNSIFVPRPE
Sequence of Insulin-like growth factor 1 receptor (Homo sapiens) (P08069 741-1367 limits assumed): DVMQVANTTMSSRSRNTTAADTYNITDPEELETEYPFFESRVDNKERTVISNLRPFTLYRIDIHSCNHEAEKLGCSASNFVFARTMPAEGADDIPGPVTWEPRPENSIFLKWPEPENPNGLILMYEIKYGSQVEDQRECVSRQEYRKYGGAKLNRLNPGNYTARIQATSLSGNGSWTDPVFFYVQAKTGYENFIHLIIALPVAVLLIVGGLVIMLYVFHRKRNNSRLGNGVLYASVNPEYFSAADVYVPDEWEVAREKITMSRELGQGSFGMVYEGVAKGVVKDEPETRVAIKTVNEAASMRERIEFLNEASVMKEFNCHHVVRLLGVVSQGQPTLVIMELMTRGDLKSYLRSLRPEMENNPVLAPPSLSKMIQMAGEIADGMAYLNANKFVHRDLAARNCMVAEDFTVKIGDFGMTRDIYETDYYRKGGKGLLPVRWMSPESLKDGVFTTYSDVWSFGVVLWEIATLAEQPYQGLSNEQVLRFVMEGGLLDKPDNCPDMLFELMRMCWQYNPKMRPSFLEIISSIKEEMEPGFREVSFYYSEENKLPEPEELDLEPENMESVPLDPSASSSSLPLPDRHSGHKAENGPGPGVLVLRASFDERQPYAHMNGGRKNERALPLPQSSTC

[4] = biological target: Proto-oncogene tyrosine-protein kinase Src (Homo sapiens) (UniProt P12931); experiment: Inhibition of SRC at 10 uM
Sequence of Proto-oncogene tyrosine-protein kinase Src (Homo sapiens) (P12931 2-536 limits assumed): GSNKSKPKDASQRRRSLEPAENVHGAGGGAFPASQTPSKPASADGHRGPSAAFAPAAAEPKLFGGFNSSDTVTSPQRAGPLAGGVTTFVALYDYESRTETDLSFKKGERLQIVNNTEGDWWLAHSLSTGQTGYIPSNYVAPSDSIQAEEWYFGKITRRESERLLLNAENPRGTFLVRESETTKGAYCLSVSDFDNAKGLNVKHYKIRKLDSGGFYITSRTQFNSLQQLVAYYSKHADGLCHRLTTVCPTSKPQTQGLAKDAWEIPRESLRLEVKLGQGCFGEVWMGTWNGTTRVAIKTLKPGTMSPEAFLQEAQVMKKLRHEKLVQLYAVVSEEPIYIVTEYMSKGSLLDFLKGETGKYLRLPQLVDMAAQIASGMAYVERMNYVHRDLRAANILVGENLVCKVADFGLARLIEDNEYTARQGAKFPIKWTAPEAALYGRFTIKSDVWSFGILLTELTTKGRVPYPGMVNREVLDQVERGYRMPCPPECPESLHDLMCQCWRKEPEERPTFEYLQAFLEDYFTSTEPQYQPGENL

[5] = biological target: Hepatocyte growth factor receptor (Homo sapiens) (UniProt P08581); experiment: Inhibition of MET at 10 uM
[6] = biological target: Vascular endothelial growth factor receptor 2 (Homo sapiens) (UniProt P35968); experiment: Inhibition of VEGFR2 at 10 uM
[7] = biological target: T1, Aurora kinase A (Homo sapiens) (UniProt O14965); experiment: Inhibition of aurora A at 10 uM
T1 sequence (whole entry): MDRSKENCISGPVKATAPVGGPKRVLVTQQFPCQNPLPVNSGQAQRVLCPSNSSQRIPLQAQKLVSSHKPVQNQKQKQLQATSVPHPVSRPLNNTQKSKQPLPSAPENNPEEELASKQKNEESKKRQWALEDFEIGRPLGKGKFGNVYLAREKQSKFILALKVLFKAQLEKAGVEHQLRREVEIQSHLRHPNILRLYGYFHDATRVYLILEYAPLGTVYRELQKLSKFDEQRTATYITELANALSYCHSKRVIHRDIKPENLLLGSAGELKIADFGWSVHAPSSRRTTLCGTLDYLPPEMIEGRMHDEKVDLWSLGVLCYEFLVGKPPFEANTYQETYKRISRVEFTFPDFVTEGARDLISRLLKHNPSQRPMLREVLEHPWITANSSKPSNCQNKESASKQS

[8] = biological target: Aurora kinase B (Homo sapiens) (UniProt Q96GD4); experiment: Inhibition of aurora B at 10 uM
Homo sapiens [9] = species on record: Homo sapiens; experiment: Inhibition of CDK4/cyclinD1 at 10 uM
Homo sapiens [10] = species on record: Homo sapiens; experiment: Inhibition of CK2-alpha1 at 10 uM
[11] = biological target: Serine/threonine-protein kinase PLK1 (Homo sapiens) (UniProt P53350); experiment: Inhibition of PLK1 at 10 uM
Sequence of Serine/threonine-protein kinase PLK1 (Homo sapiens) (P53350 whole entry): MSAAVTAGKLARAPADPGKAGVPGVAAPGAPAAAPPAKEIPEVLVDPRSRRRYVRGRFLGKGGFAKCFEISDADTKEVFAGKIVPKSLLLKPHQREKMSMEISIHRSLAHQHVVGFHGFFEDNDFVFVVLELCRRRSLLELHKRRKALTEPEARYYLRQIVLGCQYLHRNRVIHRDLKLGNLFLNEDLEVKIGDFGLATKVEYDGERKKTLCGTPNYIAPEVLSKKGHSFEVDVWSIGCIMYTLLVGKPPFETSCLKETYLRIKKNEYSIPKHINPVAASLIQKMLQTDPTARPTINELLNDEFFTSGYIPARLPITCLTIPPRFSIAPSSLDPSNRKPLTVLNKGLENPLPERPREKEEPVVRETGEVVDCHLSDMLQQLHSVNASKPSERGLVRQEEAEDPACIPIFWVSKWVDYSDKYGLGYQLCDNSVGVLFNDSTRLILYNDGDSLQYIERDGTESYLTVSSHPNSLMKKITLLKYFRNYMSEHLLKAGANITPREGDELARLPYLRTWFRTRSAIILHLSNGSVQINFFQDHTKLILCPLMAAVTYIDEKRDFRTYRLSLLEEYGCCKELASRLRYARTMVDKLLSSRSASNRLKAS

[12] = biological target: Angiopoietin-1 receptor (Homo sapiens) (UniProt Q02763); experiment: Inhibition of TIE2 at 10 uM
Sequence of Angiopoietin-1 receptor (Homo sapiens) (Q02763 whole entry): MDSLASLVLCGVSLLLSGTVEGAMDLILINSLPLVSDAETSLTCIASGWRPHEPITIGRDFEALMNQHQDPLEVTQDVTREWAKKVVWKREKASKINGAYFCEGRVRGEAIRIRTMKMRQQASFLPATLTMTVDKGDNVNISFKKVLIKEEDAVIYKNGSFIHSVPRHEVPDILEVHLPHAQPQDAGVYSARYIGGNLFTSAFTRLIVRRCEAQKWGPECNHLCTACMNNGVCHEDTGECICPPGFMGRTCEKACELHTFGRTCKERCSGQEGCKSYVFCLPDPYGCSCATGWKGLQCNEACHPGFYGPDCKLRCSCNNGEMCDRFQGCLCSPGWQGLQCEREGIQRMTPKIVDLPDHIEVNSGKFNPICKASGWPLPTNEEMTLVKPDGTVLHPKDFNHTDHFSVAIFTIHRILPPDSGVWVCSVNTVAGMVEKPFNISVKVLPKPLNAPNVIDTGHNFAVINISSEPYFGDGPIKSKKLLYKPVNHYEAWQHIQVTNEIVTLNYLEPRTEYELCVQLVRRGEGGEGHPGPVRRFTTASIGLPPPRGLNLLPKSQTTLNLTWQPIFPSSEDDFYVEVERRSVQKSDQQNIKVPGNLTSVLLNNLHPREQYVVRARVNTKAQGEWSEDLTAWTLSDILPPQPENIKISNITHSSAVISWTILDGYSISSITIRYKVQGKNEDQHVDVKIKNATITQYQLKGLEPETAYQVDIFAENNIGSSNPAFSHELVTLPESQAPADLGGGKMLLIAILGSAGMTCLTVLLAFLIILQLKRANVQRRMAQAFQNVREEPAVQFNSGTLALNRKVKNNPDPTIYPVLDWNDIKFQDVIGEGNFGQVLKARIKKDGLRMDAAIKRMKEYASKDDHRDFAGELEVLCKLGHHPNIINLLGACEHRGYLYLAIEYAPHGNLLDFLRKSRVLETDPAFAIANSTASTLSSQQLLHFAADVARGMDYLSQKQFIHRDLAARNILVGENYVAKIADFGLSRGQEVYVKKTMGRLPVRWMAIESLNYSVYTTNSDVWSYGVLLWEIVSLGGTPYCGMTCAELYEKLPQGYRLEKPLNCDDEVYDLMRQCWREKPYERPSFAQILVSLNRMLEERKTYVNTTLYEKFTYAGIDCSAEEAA

[13] = biological target: Platelet-derived growth factor receptor beta (Homo sapiens) (UniProt P09619); experiment: Inhibition of PDGFRbeta at 10 uM
[14] = biological target: Serine/threonine-protein kinase PAK 4 (Homo sapiens) (UniProt O96013); experiment: Inhibition of PAK4 at 10 uM
[15] = biological target: Receptor-type tyrosine-protein kinase FLT3 (Homo sapiens, UniProt P36888); experiment: Inhibition of FLT3

- inhibition [1]: < 40%
- inhibition [2]: < 40%
- inhibition [3]: < 40%
- inhibition [4]: < 40%
- inhibition [5]: < 40%
- inhibition [6]: < 40%
- inhibition [7]: < 40%
- inhibition [8]: < 40%
- inhibition (Homo sapiens [9]): < 40%
- inhibition (Homo sapiens [10]): < 40%
- inhibition [11]: < 40%
- inhibition [12]: < 40%
- inhibition [13]: < 40%
- inhibition [14]: < 40%
- IC50 [15]: > 10 µM
Structure (SMILES): O=C1Cc2cnn(-c3ccc(Cl)cc3)c2-c2ccccc2N1
- growth, % of control at 100 µM (MCF7): 54%
- growth, % of control at 100 µM (SF-268): 80%
